In ChEMBL document CHEMBL5385869, “Novel 4-aminoquinolines: Synthesis, inhibition of the Mycobacterium tuberculosis enoyl-acyl carrier protein reductase, antitubercular activity, SAR, and preclinical evaluation” (Eur J Med Chem, 2023):
In brackets after ≈: the same amount, converted by molar mass. Activity calls are given as the source filed them. The calls are words filed in the database; no cut-off is given here.

Assays:
[1] = biological target: T1, Enoyl-[acyl-carrier-protein] reductase [NADH] (Mycobacterium tuberculosis, UniProt P9WGR1); assay: Inhibition of Mycobacterium tuberculosis InhA-catalysed chemical reaction in presence of NADH measured for 1 min by UV/Visible spectrophotometry
T1 sequence (P9WGR1 whole entry): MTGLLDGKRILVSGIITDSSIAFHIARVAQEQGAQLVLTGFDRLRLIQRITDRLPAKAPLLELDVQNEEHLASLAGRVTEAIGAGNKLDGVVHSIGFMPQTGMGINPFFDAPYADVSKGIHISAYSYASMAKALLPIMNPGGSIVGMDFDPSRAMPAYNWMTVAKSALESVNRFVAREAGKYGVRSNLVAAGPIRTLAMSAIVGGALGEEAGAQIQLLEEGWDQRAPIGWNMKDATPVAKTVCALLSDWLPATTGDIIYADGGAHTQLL
Outline: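 Recombinant MtInhA reaction at 25 °C in 100 mM Pipes pH 7.0, started by adding 2.2 μM enzyme and followed for 1 min. Substrate is DD-CoA, made from 2-trans-dodecenoic acid and CoA.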

[2] = Selectivity index, ratio of CC50 for African green monkey Vero cells by neutral red uptake assay to MIC for pan-sensitive Mycobacterium tuberculosis H37Rv ATCC 27294; assay type: toxicity, cell-based; conditions: read-out: Selectivity Index
[3] = Solubility of compound in 0.1 M HCl solution at pH 1.2 at 1 mg incubated for 4 hrs under shaking conditions by liquid chromotography; assay type: physicochemical
Outline: (§1)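 1 mg of compound was added to 1 mL of PBS pH 7.4 or 0.1 M HCl, in triplicate. Suspensions were vortexed 1 min, shaken 4 h at 25 °C, then centrifuged 13000 rpm for 15 min at 25 °C. Supernatant was quantified by reverse-phase UHPLC (UV 260–280 nm) against a single-point calibration of compound in DMSO.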

[4] = Permeability of compound at 10 uM measured after 5 hrs by PAMPA assay; assay type: ADME; conditions: read-out: permeability
Outline: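 PAMPA: compounds at 10 μM in 2% DMSO added to a pH 7.4 donor phase, 5 h at room temperature. Receptor-side concentration (pH 7.4) measured to derive permeation rate. Alprenolol is the analytical control.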

Acinetobacter baumannii = assay: Antibacterial activity against multidrug-resistant Acinetobacter baumannii clinical isolates assessed as inhibition of bacterial growth at 20 uM by broth microdilution method; assay type: functional, organism-based
Outline: (§2)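 Broth microdilution in triplicate against a small bacterial panel, with compounds tested at 20 μM for growth inhibition.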

[5] = system: Mycobacterium tuberculosis; assay: Antibacterial activity against Mycobacterium tuberculosis H37Rv ATCC 27294 infected in mouse RAW264.7 cells assessed as reduction in colony forming units at 5 uM measured after 5 days (reference value: 4.19 +/- 0.41); assay type: functional; conditions: time 5 day
[6] = Solubility of compound in PBS at pH 7.4 at 1 mg incubated for 4 hrs under shaking conditions by liquid chromotography; assay type: physicochemical; outline: as §1
[7] = Selectivity index, ratio of CC50 for human HepG2 cells by MTT assay to MIC for pan-sensitive Mycobacterium tuberculosis H37Rv ATCC 27294; assay type: toxicity; conditions: read-out: Selectivity Index
[8] = Genotoxicity in human HepG2 cells assessed as induction of DNA damage at 1 to 5 uM incubated for 24 hrs by alkaline comet assay; assay type: toxicity, cell-based; conditions: hepg2, 24 h, dose 1-5 µM
Outline: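 Alkaline comet assay in HepG2 cells seeded at 8 × 10⁴ cells/well. Exposure to 1 or 5 μM for 24 h. Lysis 48 h, alkali unwinding (300 mM NaOH, pH >13) 20 min at 4 °C, electrophoresis 20 min at 25 V, silver staining.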

[9] = biological target: T1, Enoyl-[acyl-carrier-protein] reductase [NADH]; assay: Noncompetitive inhibition of Mycobacterium tuberculosis InhA using DD-CoA as substrate assessed as inhibition constant for enzyme-substrate-inhibitor ternary complex in presence of varying concentrations of NADH by double reciprocal plot analysis
[10] = biological target: T1, Enoyl-[acyl-carrier-protein] reductase [NADH]; assay: Competitive inhibition of Mycobacterium tuberculosis InhA using varying concentrations of DD-CoA as substrate assessed as inhibition constant for enzyme-inhibitor binary complex in presence of NADH by Lineweaver-Burk plot analysis
Outline: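 Steady-state kinetics with recombinant MtInhA in 100 mM Pipes pH 7.0 at 25 °C. NADH fixed at 60 μM, DD-CoA varied 15–135 μM, inhibitor at fixed-varied levels of 0.2–4 μM. Kis is fitted to the competitive inhibition equation.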

[11] = biological target: T1, Enoyl-[acyl-carrier-protein] reductase [NADH]; assay: Binding affinity to Mycobacterium tuberculosis InhA assessed as dissociation constant at 250 uM at 25 degreeC in presence of NADH by fluorescence spectroscopy
Outline: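 Titration of pre-formed MtInhA:NADH complex (2 mL of 3 μM enzyme with 20 μM NADH), adding microliter aliquots of 250 μM ligand stock with dilution kept ≤1%. Intrinsic fluorescence read at 295 nm excitation, 310–500 nm emission. Temperatures 15, 20, 25 and 30 °C. KD is fitted to a hyperbolic isotherm. ΔH°, ΔS° and ΔG° come from van't Hoff analysis of KD across temperatures.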

Escherichia coli = assay: Antibacterial activity against Escherichia coli ATCC 25922 assessed as inhibition of bacterial growth at 20 uM by broth microdilution method; assay type: functional, organism-based; outline: as §2
Staphylococcus aureus = assay: Antibacterial activity against Staphylococcus aureus ATCC 25923 assessed as inhibition of bacterial growth at 20 uM by broth microdilution method; assay type: functional, organism-based; outline: as §2
[12] = system: Mycobacterium tuberculosis; assay: Antibacterial activity against pan-sensitive Mycobacterium tuberculosis H37Rv ATCC 27294 measured after 7 days by resazurin dye based assay; assay type: functional; conditions: H37Rv ATCC 27294, 168 h, time 7 day
Outline: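 Resazurin reduction microplate assay (REMA) in Middlebrook 7H9 broth with 10% ADC and 5% DMSO. Compounds come from 2 mg/mL DMSO stocks and are 2-fold serially diluted, top concentration 0.08–40 μg/mL depending on solubility. MIC is the lowest concentration preventing the blue-to-pink colour change. Three independent experiments; the reported value is the modal or the highest value.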

[13] = Metabolic stability in rat liver microsomes assessed as half life at 2 uM measured upto 30 mins by HPLC/MS/MS analysis; assay type: ADME, Microsome
Outline: (§3)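 Compounds at 2 μM incubated at 37 °C with 1 mg/mL rat liver microsomes containing NADPH. Parent compound consumption followed over time.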

[14] = Chemical stability in 0.1 M NH4HCO3 solution at pH 9.1 assessed as parent compound remaining at 1 to 10 uM measured after 24 hrs by HPLC-EM/MS analysis; assay type: physicochemical; conditions: dose 1-10 µM, read-out: Stability
Outline: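 Compounds at 1–10 μM incubated 24 h at 37 °C in three media: pH 1.2 (0.1 M HCl), pH 7.4 (PBS) and pH 9.1 (0.1 M NH4HCO3). Remaining parent compound quantified afterward.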

[15] = Metabolic stability in rat liver microsomes assessed as intrinsic clearance at 2 uM measured upto 30 mins by HPLC/MS/MS analysis; assay type: ADME, Microsome; conditions: read-out: CLH; outline: as §3
[16] = system: Mycobacterium tuberculosis; assay: Potency index, ratio of isoniazid MIC to test compound MIC for antibacterial activity against pan-sensitive Mycobacterium tuberculosis H37Rv ATCC 27294 measured after 7 days by resazurin dye based assay; assay type: functional; conditions: time 7 day

Structure (SMILES) | IC50 [1] [nM] | selectivity ratio [2] | solubility thermodynamic at 4 h [3] [µM] | Papp at 5 h, 10 µM [4] [×10⁻⁶ cm/s] | Activity (Acinetobacter baumannii) | Activity [5] [log10CFU] | solubility thermodynamic at 4 h [6] [µM] | selectivity ratio [7] | Activity [8] | Ki [9] [nM] | Ki [10] [nM] | Kd [11] [nM] | Activity (Escherichia coli) | Activity (Staphylococcus aureus) | MIC [12] [µM] | half-life at 2 µM [13] [min] | remaining at 24 h, up to 10 µM [14] [%] | CLint scaled at 2 µM [15] [mL/min/kg] | Ratio [16]
Cc1cc(Nc2ccc(N3CCCCC3)cc2)c2cc(Cl)ccc2n1 | 1100 | 13 | > 2800 | 11.5 | inactive | 2.39 | 18.6 (≈ 6.54 µg/mL) | > 22.2 | Non-Toxic | 460 | 1330 | 900 | inactive | inactive | 0.9 (≈ 0.317 µg/mL) | 5.9 | 24.7 | 60.5 | ~2.6
Cc1cc(Nc2ccc(N3CCCCC3)cc2)c2cc(Br)ccc2n1 | 230 | 30.5 | > 2500 | 3.16 | inactive | 2.74 | 3.9 (≈ 1.55 µg/mL) | > 50 | Non-Toxic | 150 | 140 | 810 | inactive | inactive | 0.4 (≈ 0.159 µg/mL) | 22 | 47 | 36.2 | ~5.8
